Assay results as given in ChEMBL document CHEMBL1649372, “Discovery of highly potent agents against influenza A virus” (Eur J Med Chem, 2011).
Activity calls are given as the source filed them. No cut-off for these calls is given here.

Test system: Influenza A virus
Experiment: Antiviral activity against amantadine-sensitive Influenza A virus A/Hong Kong/8/68 (H3N2) infected in MDCK cells assessed as host cell survival after 72 hrs by CCK8 method
Assay type: functional, organism-based
How it was run: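 Compounds added with TPCK and 0.3% BSA and preincubated 30 min at 37 °C. Cells then infected with about 0.01 MOI A/Hong Kong/8/68 (H3N2) and incubated 72 h at 37 °C in 5% CO2. CCK-8 reagent then added to read host cell survival.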

SMILES | IC50 [µM]
CN[C@@H]1C[C@@H]2C[C@H]([C@H]1C)C2(C)C | 23.5
Cc1ccc(/C=N/[C@@H]2C[C@@H]3C[C@H]([C@H]2C)C3(C)C)cc1 | 13.9
C[C@@H]1[C@H]2C[C@@H](C[C@H]1NCc1ccc(O)cc1)C2(C)C | > 200
C[C@@H]1[C@H]2C[C@@H](C[C@H]1/N=C/c1cccc(O)c1)C2(C)C | 5.99
C[C@@H]1[C@H]2C[C@@H](C[C@H]1/N=C/c1ccccc1)C2(C)C | 7.78
NC12CC3CC(CC(C3)C1)C2 [AMANTADINE] | 21.1
C[C@@H]1[C@H]2C[C@@H](C[C@H]1/N=C/c1ccc(F)cc1)C2(C)C | 16.3
C[C@@H]1[C@H]2C[C@@H](C[C@H]1NCC1CC1)C2(C)C | 28.5
C[C@@H]1[C@H]2C[C@@H](C[C@H]1NCc1ccc(F)cc1)C2(C)C | > 200
C[C@@H]1[C@H]2C[C@@H](C[C@H]1/N=C/c1ccc(O)cc1)C2(C)C | 0.088
C[C@@H]1[C@H]2C[C@@H](C[C@H]1NC1CCCCC1)C2(C)C | 43.7
C[C@@H]1[C@H]2C[C@@H](C[C@H]1/N=C/c1ccc(N(C)C)cc1)C2(C)C | 38.4
CC(C)N[C@@H]1C[C@@H]2C[C@H]([C@H]1C)C2(C)C | > 200
CCN[C@@H]1C[C@@H]2C[C@H]([C@H]1C)C2(C)C | > 200
C[C@@H]1[C@H]2C[C@@H](C[C@H]1/N=C/c1ccccc1O)C2(C)C | 20.3

Test system: Influenza A virus
Experiment: Antiviral activity against amantadine-sensitive Influenza A virus A/Hong Kong/8/68 (H3N2) infected in MDCK cells at 0.01 to 10 uM after 2 to 3 days by crystal violet staining by plaque reduction assay
Assay type: functional, organism-based
How it was run: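 MDCK monolayer infected with 0.01 MOI A/Hong Kong/8/68 for 1 h at 37 °C. Inoculum removed and cells washed twice with PBS, then overlaid with 1% agar DMEM containing test agent. Plaque formation scored.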

SMILES | Activity
C[C@@H]1[C@H]2C[C@@H](C[C@H]1/N=C/c1ccc(O)cc1)C2(C)C | Active

Test system: Influenza A virus
Experiment: Ratio of compound IC50 to amantadine IC50 for Influenza A virus A/Hong Kong/8/68 (H3N2)
Assay type: functional

SMILES | Ratio IC50
C[C@@H]1[C@H]2C[C@@H](C[C@H]1/N=C/c1ccc(O)cc1)C2(C)C | 240
